Data on five compounds can be found in ChEMBL document CHEMBL1145446, “Phosphonated carbocyclic 2'-oxa-3'-azanucleosides as new antiretroviral agents” (J Med Chem, 2007).

≈ marks a conversion by molar mass, not a printed value. Calls of active or inactive are those of the source. The rule behind the calls is not given here. Bounds are passed on as bounds.

For one data set, the system named is PBMC. The data set is described as follows: Cytotoxicity against PBMC after 1 week by trypan blue exclusion test. Type of data set: cell-based. To be noted: human, 168 h. In short, it runs like this:
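Freshly separated PBMCs were cultured short-term with compound and interleukin 2, without other stimuli. Cell growth and death were assessed on day 7, and cytotoxicity was expressed as CC20.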

In data set [1] the test system is Human T-cell leukemia virus type I. Kind of data set: Antiviral activity against HTLV1 in human PBMC. It is filed as functional. Put shortly:
(§1)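 Fresh human PBMC cultures were given compound at 100, 25, 5 or 1 µM immediately before exposure to HTLV-1. Infection was read out as Tax/Rex viral mRNA expression by liquid hybridization assay 3 weeks after virus exposure.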

Data set [2] has the same test system. Kind of data set: Inhibition of HTLV1 reverse transcriptase. In short, it runs like this:
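Cell-free assay of HTLV-1 reverse transcriptase, with compounds activated by incubation with human PBMC crude extract. Reverse transcription was read out by RT-PCR using a 20-cycle amplification program.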

Data set [3] shares this test system. Kind of data set: Antiviral activity against HTLV1 in human PBMC at 100 uM. It is filed as functional, organism-based. In short, it runs like this:
as §1

Data set [4] shares this test system. Kind of data set: Antiviral activity against HTLV1 in human PBMC at 5 uM. Type of data set: functional, organism-based. Put shortly: as §1
For data set [5] the test system is unchanged. The data set is described as follows: Antiviral activity against HTLV1 in human PBMC at 1 uM. Type of data set: functional, organism-based. Put shortly:
as §1

Data set [6] shares this test system. The data set is described as follows: Antiviral activity against HTLV1 in human PBMC at 25 uM. Type of data set: functional, organism-based. In short, it runs like this: as §1

As to `CCOP(=O)(CC1CC(n2cc(Br)c(=O)[nH]c2=O)ON1C)OCC` (racemic), in the data set on PBMC, the CC20 is over 2048 µM and the GI25 was found to be 215 µM. The MPC in data set [1] was over 100 µM. In data set [2], this compound displayed an MIC of 8 nM (≈ 3.41 ng/mL).

On to `CCOP(=O)(CC1CC(n2cc(C)c(=O)[nH]c2=O)ON1C)OCC` (stereo not given), for which the outcome in data set [3], in data set [4], in data set [5] and in data set [6] was Active. Besides, the CC20 in the data set on PBMC is over 2048 µM. Besides, in the data set with PBMC, the GI25 was 817 µM. Further, the MPC in data set [1] came to 1 µM.

Regarding `Cc1cn([C@H]2C[C@H](N=[N+]=[N-])[C@@H](CO)O2)c(=O)[nH]c1=O` [ZIDOVUDINE], the result in data set [3], in data set [4], in data set [5] and in data set [6] was Active. The compound also showed a CC20 in the data set on PBMC of 1153 µM. This compound also yielded a GI25 in the data set on PBMC of 15 µM. The compound further displayed an MPC in data set [1] of 1 µM. Further, the MIC in data set [2] was 4 nM (≈ 1.07 ng/mL).

In the case of `CCOP(=O)(CC1CC(n2cc(F)c(=O)[nH]c2=O)ON1C)OCC` (stereo not given), the result in data set [3], in data set [4], in data set [5] and in data set [6] was Active. Further, the CC20 in the data set on PBMC is over 2048 µM. The GI25 with PBMC was found to be 119 µM. In addition, in data set [1], the MPC was found to be 1 µM.

In the data set on PBMC, `CCOP(=O)(CC1CC(n2cnc3c(N)ncnc32)ON1C)OCC` (racemic) displayed a CC20 of over 2048 µM and a GI25 of 121 µM. The same compound came in with an MPC in data set [1] of over 100 µM. Also, in data set [2], the MIC is over 10000 nM.
